From ChEMBL document CHEMBL1165940, “Design, synthesis and biological evaluation of a novel series of anthrapyrazoles linked with netropsin-like oligopyrrole carboxamides as anticancer agents” (Bioorg Med Chem, 2010)

What was measured:
K562 [1] = assay: Resistant factor, ratio of IC50 human K/VP.5 cells to IC50 for human K562 cells; type: functional
Procedure, shortened: (§1)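 Suspension cultures in αMEM with 10% fetal calf serum: parental K562 and the etoposide-resistant sub-line K/VP.5, which has reduced topoisomerase IIα. Drugs freshly dissolved in DMSO (final ≤1.9% v/v) and given for 72 h, then MTS reduction read by absorbance. IC50 from triplicate data fitted to a four-parameter logistic equation. Resistance factor is IC50 in K/VP.5 divided by IC50 in K562.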

[2] = target: T1, DNA topoisomerase 1 (Homo sapiens) (UniProt P11387); assay: Inhibition of topoisomerase 1-mediated relaxation of supercoiled pBR322 DNA at 20 uM after 20 mins using ethidium bromide staining by electrophoresis relative to control
T1 sequence (whole entry): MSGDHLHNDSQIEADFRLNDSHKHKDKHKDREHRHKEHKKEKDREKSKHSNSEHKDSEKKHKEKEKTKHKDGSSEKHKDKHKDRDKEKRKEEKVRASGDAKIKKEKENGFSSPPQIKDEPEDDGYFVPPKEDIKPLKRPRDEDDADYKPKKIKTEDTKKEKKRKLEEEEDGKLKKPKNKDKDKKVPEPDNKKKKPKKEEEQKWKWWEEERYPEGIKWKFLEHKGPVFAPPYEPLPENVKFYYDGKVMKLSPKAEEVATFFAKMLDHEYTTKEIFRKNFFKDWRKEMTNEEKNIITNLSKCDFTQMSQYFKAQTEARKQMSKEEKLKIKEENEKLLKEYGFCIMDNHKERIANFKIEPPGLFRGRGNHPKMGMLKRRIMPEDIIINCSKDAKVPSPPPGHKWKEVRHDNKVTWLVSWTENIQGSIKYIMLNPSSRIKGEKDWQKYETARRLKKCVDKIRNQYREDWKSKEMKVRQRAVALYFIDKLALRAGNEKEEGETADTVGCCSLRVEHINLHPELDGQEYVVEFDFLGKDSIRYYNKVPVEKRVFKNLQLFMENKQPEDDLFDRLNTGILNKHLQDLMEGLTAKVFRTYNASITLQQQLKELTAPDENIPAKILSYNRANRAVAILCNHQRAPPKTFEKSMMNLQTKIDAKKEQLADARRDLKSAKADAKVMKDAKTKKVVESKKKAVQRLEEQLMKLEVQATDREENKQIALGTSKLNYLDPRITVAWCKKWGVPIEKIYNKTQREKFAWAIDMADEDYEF
Procedure, shortened: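 Nuclear extract (50 ng) used as the topoisomerase I source with 60 ng supercoiled pBR322 and 20 µM drug, 20 min at 37 °C. Reaction stopped with 0.05% SDS, then electrophoresis run without ethidium bromide and gel stained afterwards. Supercoiled band quantified by densitometry relative to DNA alone without enzyme (100%). Camptothecin at 50 µM was the positive control.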

[3] = target: DNA topoisomerase 2-alpha (Homo sapiens) (UniProt P11388); assay: Inhibition of human recombinant topoisomerase 2 alpha assessed as stabilization of enzyme-PBR322 DNA complex at 100 uM relative to control
Chain of DNA topoisomerase 2-alpha (Homo sapiens) (P11388 whole entry): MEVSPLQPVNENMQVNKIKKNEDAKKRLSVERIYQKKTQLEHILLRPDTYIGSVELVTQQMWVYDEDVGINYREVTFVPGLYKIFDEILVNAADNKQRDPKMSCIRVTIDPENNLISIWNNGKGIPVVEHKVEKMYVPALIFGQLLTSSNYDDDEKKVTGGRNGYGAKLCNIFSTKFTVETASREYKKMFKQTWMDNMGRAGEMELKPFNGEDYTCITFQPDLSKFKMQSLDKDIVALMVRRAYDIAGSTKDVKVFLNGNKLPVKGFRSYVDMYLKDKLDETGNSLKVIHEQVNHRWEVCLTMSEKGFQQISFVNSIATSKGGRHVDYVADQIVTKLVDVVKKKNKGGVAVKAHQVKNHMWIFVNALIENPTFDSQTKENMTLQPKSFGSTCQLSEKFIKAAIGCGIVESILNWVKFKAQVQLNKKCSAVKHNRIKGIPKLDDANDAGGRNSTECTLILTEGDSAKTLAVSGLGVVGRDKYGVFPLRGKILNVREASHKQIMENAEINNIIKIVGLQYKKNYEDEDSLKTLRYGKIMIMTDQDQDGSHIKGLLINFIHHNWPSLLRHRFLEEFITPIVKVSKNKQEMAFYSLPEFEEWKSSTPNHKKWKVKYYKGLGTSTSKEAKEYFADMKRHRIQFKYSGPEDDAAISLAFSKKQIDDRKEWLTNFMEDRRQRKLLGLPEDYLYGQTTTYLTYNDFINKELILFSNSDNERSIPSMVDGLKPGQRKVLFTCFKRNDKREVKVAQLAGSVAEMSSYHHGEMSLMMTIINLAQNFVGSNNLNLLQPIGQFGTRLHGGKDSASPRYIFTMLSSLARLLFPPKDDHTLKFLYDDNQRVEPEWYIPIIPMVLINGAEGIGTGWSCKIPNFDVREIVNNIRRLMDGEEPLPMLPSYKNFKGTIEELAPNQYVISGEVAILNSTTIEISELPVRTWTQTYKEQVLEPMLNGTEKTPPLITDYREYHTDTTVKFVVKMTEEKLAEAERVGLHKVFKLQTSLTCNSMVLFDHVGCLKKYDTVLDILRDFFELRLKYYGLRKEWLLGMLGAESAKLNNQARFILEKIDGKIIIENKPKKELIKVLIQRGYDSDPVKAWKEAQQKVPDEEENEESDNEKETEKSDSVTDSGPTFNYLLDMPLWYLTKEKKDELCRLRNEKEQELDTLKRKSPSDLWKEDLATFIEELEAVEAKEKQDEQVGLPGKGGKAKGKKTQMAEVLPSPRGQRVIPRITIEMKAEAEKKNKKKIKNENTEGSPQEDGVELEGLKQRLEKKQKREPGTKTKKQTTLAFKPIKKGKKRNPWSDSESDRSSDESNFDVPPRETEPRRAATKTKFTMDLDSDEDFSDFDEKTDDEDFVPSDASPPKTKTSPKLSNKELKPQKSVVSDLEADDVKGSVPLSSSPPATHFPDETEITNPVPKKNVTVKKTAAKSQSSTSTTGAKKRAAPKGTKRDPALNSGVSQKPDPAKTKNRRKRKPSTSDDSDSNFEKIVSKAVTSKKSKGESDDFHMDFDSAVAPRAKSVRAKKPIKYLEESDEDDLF
Procedure, shortened: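 Closed circular pBR322 DNA with topoisomerase IIα and 100 µM compound at 37 °C; components mixed on ice before drug addition. Complexes trapped with SDS and products separated by gel electrophoresis containing ethidium bromide. Linear DNA bands quantified by densitometry relative to the band from 100 µM etoposide, set to 100%.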

K562 [4] = assay: Cytotoxicity against human K562 cells after 72 hrs by MTS assay; type: functional, cell-based; conditions: K562, 72 h; procedure, shortened: as §1
[5] = target: DNA topoisomerase 2-alpha (Homo sapiens) (UniProt P11388); assay: Inhibition of human recombinant topoisomerase 2 alpha-mediated Crithidia fasciculate kDNA decatenation at 20 uM relative to control
Procedure, shortened: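 Topoisomerase IIα decatenation of kDNA with 20 µM compound, analysed by gel electrophoresis. Fully decatenated open circular DNA band quantified by densitometry. Inhibition calculated as 100 minus percentage relative integrated band intensity. Etoposide included as a control.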

Calf thymus DNA = assay: Binding affinity to calf thymus DNA assessed as increase in melting temperature at 1 uM by spectrophotometer analysis; type: nucleic-acid assay; conditions: Bos taurus
[6] = Cytotoxicity against human K/VP.5 cells after 72 hrs by MTS assay; type: functional, cell-based; conditions: K/VP.5, 72 h
Procedure, shortened: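 Suspension cultures in αMEM with 10% fetal calf serum: parental K562 and the etoposide-resistant sub-line K/VP.5, which has reduced topoisomerase IIα. IC50 from triplicate data fitted to a four-parameter logistic equation. Resistance factor is IC50 in K/VP.5 divided by IC50 in K562.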

[7] = Chemical stability in DMSO-d6 assessed as decomposition after 24 hrs; type: physicochemical
DC3F = assay: Cytotoxicity against hamster DC-3F cells; type: functional, cell-based; conditions: Cricetulus griseus

| Structure (SMILES) | Ratio IC50 (K562 [1]) | inhibition [2] [%] | % cleavage [3] [%] | IC50 (K562 [4]) [µM] | inhibition [5] [%] | ΔTm (Calf thymus DNA) [°C] | IC50 [6] [µM] | Stability [7] | IC50 (DC3F) [µM] |
| --- | --- | --- | --- | --- | --- | --- | --- | --- | --- |
| Cn1cc(NC(=O)c2cc(N)cn2C)cc1C(=O)NCCn1nc2c3c(cccc31)C(=O)c1ccccc1-2 | 1.5 | 49 | 6 | 4.1 | 91 | 2.7 | 6.4 | – | – |
| CN(C)CC(=O)Nc1cc(C(=O)Nc2cc(C(=O)NCCn3nc4c5c(cccc53)C(=O)c3ccccc3-4)n(C)c2)n(C)c1 | 1.1 | 23 | – | 0.13 | 91 | 4.3 | 0.14 | – | – |
| Cn1cc(N)cc1C(=O)NCCn1nc2c3c(cccc31)C(=O)c1ccccc1-2 | 1.7 | 10 | 26 | 12.7 | 94 | 1.8 | 21.9 | – | – |
| Cn1cc(N)cc1C(=O)NCCn1nc2c3c(cccc31)C(=O)c1c(Cl)cccc1-2 | 1.2 | 14 | 29 | 9.9 | 91 | 0.8 | 11.4 | – | – |
| Cn1cc(NC(=O)OC(C)(C)C)cc1C(=O)NCCn1nc2c3c(cccc31)C(=O)c1c(Cl)cccc1-2 | 1 | 47 | 11 | 10.7 | 94 | 0.7 | 11 | Stable | – |
| CN(C)CCNc1cccc2c1C(=O)c1cccc3c1c-2nn3CCNC(=O)c1cc(NC(=O)c2cc(NC(=O)CN(C)C)cn2C)cn1C | 3 | – | – | 0.21 | – | 5.3 | 0.63 | – | – |
| Cn1cc(NC(=O)OC(C)(C)C)cc1C(=O)NCCn1nc2c3c(cccc31)C(=O)c1ccccc1-2 | 1.5 | 11 | 18 | 14.4 | 91 | 1.3 | 22 | Stable | – |
| CN(C)CC(=O)Nc1cc(C(=O)Nc2cc(C(=O)NCCn3nc4c5c(cccc53)C(=O)c3c(Cl)cccc3-4)n(C)c2)n(C)c1 | 1.1 | 31 | – | 0.19 | 97 | 1.7 | 0.21 | – | – |
| CN(C)CC(=O)Nc1cc(C(=O)NCCn2nc3c4c(cccc42)C(=O)c2ccccc2-3)n(C)c1 | 1.4 | 16 | 18 | 2.7 | 94 | 1.6 | 3.9 | – | – |
| COc1cccc2c1C(=O)c1c(O)c3c(c(O)c1C2=O)C[C@@](O)(C(=O)CO)C[C@@H]3O[C@H]1C[C@H](N)[C@H](O)[C@H](C)O1 [DOXORUBICIN] | – | – | 0 | 0.033 | 30 | 8.4 | – | – | – |
| NCCn1nc2c3c(cccc31)C(=O)c1ccccc1-2 | 1.7 | 100 | 29 | 1.8 | 75 | 2.2 | 3.1 | – | – |
| Cn1cc(NC(=O)c2cc(NC(=O)CNC(=N)N)cn2C)cc1C(=O)NCCC(=N)N [NETROPSIN] | – | – | 0 | > 50 | 39 | 5.7 | > 50 | – | 3200 |
| O=C1c2c(Cl)cccc2-c2nn(CCO)c3cccc1c23 | 0.8 | 70 | 14 | 14.3 | 56 | 0.3 | 12 | – | – |
| Cn1cc(NC(=O)c2cc(NC(=O)OC(C)(C)C)cn2C)cc1C(=O)NCCn1nc2c3c(cccc31)C(=O)c1c(Cl)cccc1-2 | 0.7 | 47 | 24 | 2 | 97 | 1 | 1.4 | – | – |
| Cn1cc(NC(=O)c2cc(NC(=O)OC(C)(C)C)cn2C)cc1C(=O)NCCn1nc2c3c(cccc31)C(=O)c1ccccc1-2 | 0.8 | 31 | 4 | 1 | 91 | 0.4 | 0.82 | – | – |
| CN(C)CC(=O)Nc1cc(C(=O)NCCn2nc3c4c(cccc42)C(=O)c2c(Cl)cccc2-3)n(C)c1 | 1.5 | 21 | 22 | 3.5 | 97 | 0.6 | 5.3 | – | – |
| Cn1cc(NC(=O)c2cc(N)cn2C)cc1C(=O)NCCn1nc2c3c(cccc31)C(=O)c1c(Cl)cccc1-2 | 2.9 | 52 | 16 | 12.5 | 94 | 0.6 | 36.6 | – | – |
| NCCn1nc2c3c(cccc31)C(=O)c1c(Cl)cccc1-2 | 1 | 62 | 18 | 3.3 | 100 | 2.7 | 3.5 | – | – |
| O=C1c2ccccc2-c2nn(CCO)c3cccc1c23 | 0.9 | 66 | 24 | 11.9 | 60 | 0.9 | 10.2 | – | – |
